# Experimental data of several laboratories.
# Protocols differ between the studies behind these lines.
# Target: Cyclin-dependent kinase 11B (CDK11B, Homo sapiens, UniProt P21127)
# Technique: competition with immobilised ligand
SMILES,read-out,concentration,remaining binding [%]
CN(C)c1nccc(-c2cnc3ncccn23)n1,binding,1 µM,100
COc1ncc2cc3ccccc3nc2c1C#N,cell-free assay,5 µM,100
O=C(NCCCN1CCOCC1)c1ccc(Nc2nccc(-c3cc4ccccc4s3)n2)cc1,binding,1 µM,57
CC1=C(C#N)C(c2ccc3c(c2)c(NC(=O)c2ccccc2C)nn3C)C(C#N)=C(C)N1,cell-free assay,1 µM,100
C[C@@H](c1ccc(-n2cnc3c(N)ncnc32)cc1)N1CCc2nn(C)c(Cc3ccccc3)c2C1=O,binding,0.1 µM,86
CNC(=O)[C@@H]1CC[C@@H](n2c(-c3ccc4cnccc4c3)nc3ccc(C(=O)NCc4cccc(C(N)=O)c4)cc32)C1,binding,1 µM,100
Cc1cnn2ncc(-c3ccnc(N(C)C)n3)c2c1,binding,1 µM,95
CCN1CCN(Cc2ccc(C(=O)Nc3ccc(C)c(Oc4ccc5c(c4)CC(=O)N5)c3)cc2C(F)(F)F)CC1,binding,1 µM,100
O=C(NCCCN1CCOCC1)c1ccc(Nc2ncc(Cl)c(-c3ccc(Cl)s3)n2)cc1,binding,1 µM,33
C[C@H]1CCN(c2nccc(-c3cnn4ncccc34)n2)C1,binding,1 µM,90
CN(c1ccnc(CNc2nc(Nc3ccc4c(c3)CC(=O)N4)ncc2C(F)(F)F)n1)S(C)(=O)=O,cell-free assay,1 µM,91
CC1CCCN1c1nccc(-c2cnn3ncccc23)n1 (stereo not drawn),binding,1 µM,100
CN(C)C(=O)Cn1cc(-c2nc([C@@](C)(c3ccc(-c4cnc(N)nc4)cc3)C3CC3)no2)cn1,cell-free assay,1 µM,79
Cc1cnc(Nc2ccc(C(=O)N3CCC(N4CCCC4)CC3)cc2)nc1-c1cc2ccccc2s1,binding,1 µM,100
Cc1nc(Cc2cccc(C(F)(F)F)c2)sc1-c1ccc(C(N)=O)nc1,cell-free assay,1 µM,97
COc1cnc(Nc2cccc(S(N)(=O)=O)c2)nc1N1CCN(c2ccccc2)CC1,binding,1 µM,99
N[C@@H]1CCN(c2nccc(-c3cnn4ncccc34)n2)C1,binding,1 µM,100
O=C(NC[C@@H]1[C@H]2CN(C(=O)OCc3cc(C(F)(F)F)cc(C(F)(F)F)c3)C[C@@H]12)c1ccc2[nH]nnc2c1,cell-free assay,1 µM,100
O=C(NCC1CCOCC1)c1n[nH]cc1NC(=O)c1c(F)cccc1F,binding,1 µM,96
COc1ccc2cc(OCC3(C(=O)O)CN(C(=O)c4ccc(F)cc4)C3)ccc2c1,cell-free assay,1 µM,100
CN(CCCC(F)(F)F)c1nccc(-c2cnn3ncccc23)n1,binding,1 µM,94
